Experimental data reported in ChEMBL document CHEMBL1148516, “Design and evaluation of new antipsoriatic antedrug candidates having 16-en-22-oxa-vitamin D3 structures” (Bioorg Med Chem Lett, 2006).

What was measured:
Mus musculus = assay: Calcemic activity in percutaneously dosed mouse relative to control; assay type: functional
How it was run: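 Mice received a single percutaneous dose of test compound or vehicle, n = 3. Blood ionized Ca (mmol/L) was measured. Activity (%) = (analog Ca − vehicle Ca)/vehicle Ca × 100.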

Keratinocyte = assay: Antiproliferative activity against human keratinocyte assessed as inhibition of [3H]TdR uptake; assay type: functional, cell-based
[1] = molecular target: T1, Vitamin D3 receptor (Gallus gallus) (UniProt O42392); assay: Binding affinity to chick VDR
T1 sequence (whole entry): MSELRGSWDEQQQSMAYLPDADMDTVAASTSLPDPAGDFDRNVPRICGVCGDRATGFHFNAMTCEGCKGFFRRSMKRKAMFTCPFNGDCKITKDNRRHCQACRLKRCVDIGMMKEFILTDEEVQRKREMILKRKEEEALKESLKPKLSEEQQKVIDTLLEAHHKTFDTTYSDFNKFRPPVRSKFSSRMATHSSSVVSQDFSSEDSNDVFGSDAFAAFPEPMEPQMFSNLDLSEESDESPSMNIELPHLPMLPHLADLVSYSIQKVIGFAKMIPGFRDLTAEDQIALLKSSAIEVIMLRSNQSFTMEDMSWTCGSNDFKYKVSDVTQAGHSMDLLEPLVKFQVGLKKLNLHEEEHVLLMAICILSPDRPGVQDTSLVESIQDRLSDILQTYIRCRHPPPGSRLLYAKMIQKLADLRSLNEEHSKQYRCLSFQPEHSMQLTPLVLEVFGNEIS
How it was run: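 Receptor affinity is expressed as a percentage relative to calcitriol, set at 100%. Each value is the average of duplicate measurements.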

[2] = Clearance in rat at 10 ug/kg, iv; assay type: ADME, organism-based; settings: in vivo, 0.01 mg/kg
How it was run: (§1)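 Rats were dosed intravenously at 10 µg/kg or 1000 µg/kg. Total clearance (mL/h/kg) is the mean of 3–4 rats.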

Homo sapiens = species: Homo sapiens; assay: Clearance in human liver S9 fraction; assay type: ADME
How it was run: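 Compound was incubated with human liver S9 in the presence of NADPH. The elimination rate was taken from the time course of compound concentration in the reaction mixture. Clearance is given as mL/min/mg S9 protein, mean of two experiments.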

[3] = Clearance in rat at 1000 ug/kg, iv; assay type: ADME, organism-based; settings: in vivo, 1 mg/kg; how it was run: as §1

Row | SMILES | Activity [1] [%] | clearance [2] [mL/min/kg] | CL (Homo sapiens) [µL/min/mg] | clearance [3] [mL/min/kg] | Blood ionized calcium (Mus musculus) [mmol/L] | IC50 (Keratinocyte) [nM]
1 | C=C1/C(=C\C=C2/CCC[C@]3(C)[C@@H]([C@H](C)OCCC(C)(C)O)CC[C@@H]23)C[C@@H](O)C[C@@H]1O [MAXACALCITOL] | 20 | 20.9 | 7 | – | 2.6 | 22.6
2 | C=C1/C(=C\C=C2/CCC[C@]3(C)C([C@H](C)O)=CCC23)C[C@@H](O)C[C@@H]1O (some centres not stated) | 0.32 | – | – | – | 1.4 | > 1000
3 | C=C1/C(=C\C=C2/CCC[C@]3(C)C([C@H](C)OCCC(C)(C)O)=CCC23)CC(O)CC1O (single isomer, unassigned) | – | – | – | – | 2.16 | 50.4
4 | C=C1/C(=C\C=C2/CCC[C@@]3(C)C2CC[C@@H]3[C@H](C)CCC(=O)OC(C)(C)C)C[C@@H](O)C[C@@H]1O (some centres not stated) | – | – | – | – | 1.77 | 17
5 | C=C1/C(=C\C=C2/CCC[C@@]3(C)C2CC[C@@H]3[C@H](C)OCC(=O)OC(C)(C)C)C[C@@H](O)C[C@@H]1O (some centres not stated) | – | – | – | – | 1.49 | 88.4
6 | C=C1/C(=C\C=C2/CCC[C@]3(C)[C@@H]([C@H](C)CCCC(C)(C)O)CC[C@@H]23)C[C@@H](O)C[C@@H]1O | 100 | – | – | – | – | –

Further lines, with some results ahead:

Row | Activity [1] [%] | clearance [2] [mL/min/kg] | CL (Homo sapiens) [µL/min/mg] | clearance [3] [mL/min/kg] | SMILES | Blood ionized calcium (Mus musculus) [mmol/L] | IC50 (Keratinocyte) [nM]
7 | 45.1 | – | 1421 | 94.8 | C=C1/C(=C\C=C2/CCC[C@]3(C)C([C@H](C)OCC(=O)OC(C)(CC)CC)=CCC23)C[C@@H](O)C[C@@H]1O (some centres not stated) | 1.57 | 0.8
8 | 34.4 | – | 278 | 131 | C=C1/C(=C\C=C2/CCC[C@]3(C)C([C@H](C)OCC(=O)NCC(F)(F)C(F)(F)F)=CCC23)C[C@@H](O)C[C@@H]1O (some centres not stated) | 1.58 | 1.9
9 | 40.1 | – | – | – | C=C1/C(=C\C=C2/CCC[C@]3(C)C([C@H](C)OCC(=O)OC(C)(C)C)=CCC23)C[C@@H](O)C[C@@H]1O (some centres not stated) | 1.65 | 8.9
10 | 18 | – | – | – | C=C1/C(=C\C=C2/CCC[C@]3(C)C([C@H](C)OCC(=O)NCC(C)(C)C)=CCC23)C[C@@H](O)C[C@@H]1O (some centres not stated) | 1.82 | 17.4
11 | 0.04 | – | – | – | C=C1/C(=C\C=C2/CCC[C@]3(C)C([C@H](C)OCC(=O)O)=CCC23)C[C@@H](O)C[C@@H]1O (some centres not stated) | 1.38 | > 1000
12 | 22.2 | – | – | – | C=C1/C(=C\C=C2/CCC[C@]3(C)C([C@H](C)OCC(=O)NC(C)(C)C)=CCC23)C[C@@H](O)C[C@@H]1O (some centres not stated) | 2.16 | 4.4
